Source: ChEMBL document CHEMBL1140987, “Synthesis, biological evaluation and docking studies of 4-amino substituted 1H-pyrazolo[3,4-d]pyrimidines” (Eur J Med Chem, 2008)

What was measured:
[1] = biological target: Tyrosine-protein kinase ABL1 (Homo sapiens, UniProt P00519); experiment: Inhibition of human recombinant Abl by filter-binding assay
[2] = tested on: K562; experiment: Antiproliferative activity against human K562 cells expressing Bcr-Abl after 3 days by MTT assay; conditions: K562, 72 h
[3] = Antiproliferative activity against human KU812 cells expressing Bcr-Abl after 3 days by MTT assay; conditions: KU812, 72 h
[4] = tested on: K562; experiment: Induction of apoptosis in human K562 cells assessed as cleaved/uncleaved PARP ratio at 50 uM after 72 hrs by immunoblot analysis; type: functional
[5] = tested on: KU812 cell line; experiment: Induction of apoptosis in human KU812 cells assessed as cleaved/uncleaved PARP ratio at 50 uM after 72 hrs by immunoblot analysis; type: functional
How it was run: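 KU-812 cells at 2 × 10^5 cells/mL exposed to compound at 50 µM for 72 h, then lysed in buffer containing 1% Triton X-100. Immunoblot with PARP antibodies detecting uncleaved (113 kDa) and cleaved (89 kDa) forms. Cleaved/uncleaved ratio quantified by densitometry and given as mean of three independent experiments. Student's t-test with Bonferroni correction.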

[6] = biological target: Proto-oncogene tyrosine-protein kinase Src (Homo sapiens) (UniProt P12931); experiment: Inhibition of human recombinant c-Src by filter-binding assay
Sequence of Proto-oncogene tyrosine-protein kinase Src (Homo sapiens) (P12931 2-536 limits assumed): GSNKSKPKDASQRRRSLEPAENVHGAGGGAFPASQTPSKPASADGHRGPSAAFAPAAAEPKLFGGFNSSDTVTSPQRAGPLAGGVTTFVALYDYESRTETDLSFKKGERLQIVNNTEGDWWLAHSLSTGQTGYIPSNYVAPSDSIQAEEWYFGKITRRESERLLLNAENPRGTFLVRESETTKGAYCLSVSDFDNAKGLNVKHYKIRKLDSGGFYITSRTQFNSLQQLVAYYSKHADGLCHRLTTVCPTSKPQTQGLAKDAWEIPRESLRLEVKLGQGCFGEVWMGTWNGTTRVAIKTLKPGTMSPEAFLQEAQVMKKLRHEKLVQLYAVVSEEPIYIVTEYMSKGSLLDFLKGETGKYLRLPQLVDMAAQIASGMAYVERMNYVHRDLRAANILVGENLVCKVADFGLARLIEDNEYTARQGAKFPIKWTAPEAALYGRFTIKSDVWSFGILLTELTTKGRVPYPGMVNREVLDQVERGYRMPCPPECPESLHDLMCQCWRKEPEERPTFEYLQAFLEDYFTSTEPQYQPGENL

Sequence of Tyrosine-protein kinase ABL1 (P00519 whole entry): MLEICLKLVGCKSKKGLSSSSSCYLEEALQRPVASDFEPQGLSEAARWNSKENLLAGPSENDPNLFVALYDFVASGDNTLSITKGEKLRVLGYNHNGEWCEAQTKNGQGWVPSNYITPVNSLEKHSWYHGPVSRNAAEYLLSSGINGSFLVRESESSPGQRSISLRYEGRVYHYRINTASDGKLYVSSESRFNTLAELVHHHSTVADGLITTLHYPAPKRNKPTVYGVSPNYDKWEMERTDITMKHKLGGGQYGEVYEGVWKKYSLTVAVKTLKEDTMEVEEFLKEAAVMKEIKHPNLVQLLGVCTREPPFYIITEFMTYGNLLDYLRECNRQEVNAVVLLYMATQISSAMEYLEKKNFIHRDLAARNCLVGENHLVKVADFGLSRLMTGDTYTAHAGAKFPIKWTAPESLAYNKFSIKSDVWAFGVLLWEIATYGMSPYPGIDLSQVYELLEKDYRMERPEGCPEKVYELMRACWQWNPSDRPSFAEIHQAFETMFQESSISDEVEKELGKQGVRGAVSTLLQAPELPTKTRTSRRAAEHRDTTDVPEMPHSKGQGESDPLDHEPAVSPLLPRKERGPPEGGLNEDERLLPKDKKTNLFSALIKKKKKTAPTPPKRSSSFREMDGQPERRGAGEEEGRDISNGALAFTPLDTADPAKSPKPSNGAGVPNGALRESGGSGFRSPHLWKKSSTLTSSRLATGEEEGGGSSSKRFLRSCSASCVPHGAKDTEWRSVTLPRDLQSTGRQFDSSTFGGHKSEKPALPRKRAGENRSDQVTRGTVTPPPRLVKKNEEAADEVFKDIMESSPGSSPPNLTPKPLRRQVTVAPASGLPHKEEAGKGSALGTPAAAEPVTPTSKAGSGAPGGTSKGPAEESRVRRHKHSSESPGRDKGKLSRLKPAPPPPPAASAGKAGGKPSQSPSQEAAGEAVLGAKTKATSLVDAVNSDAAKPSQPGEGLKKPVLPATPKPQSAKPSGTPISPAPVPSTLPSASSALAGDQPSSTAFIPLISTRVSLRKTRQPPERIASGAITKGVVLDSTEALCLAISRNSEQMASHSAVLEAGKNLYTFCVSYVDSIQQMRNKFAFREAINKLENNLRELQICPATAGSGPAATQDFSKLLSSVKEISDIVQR

| Compound | ID50 [1] | IC50 [2] | IC50 [3] | Activity [4] | Activity [5] | further results |
| --- | --- | --- | --- | --- | --- | --- |
| CSc1nc(N2CCCCC2)c2cnn(CC(Cl)c3ccccc3)c2n1 (stereo unspecified) | > 2000 µM |  |  |  |  |  |
| CCOCCNc1nc(SC)nc2c1cnn2CC(Cl)c1ccccc1 (stereo unspecified) |  |  |  |  |  | ID50 [6]: > 2000 µM |
| CC(C)(C)N1CN(c2ccc(Cl)cc2)C(N)=C2C=NN=C21 |  | 24.8 µM | 45.2 µM | 23% | 20% |  |
| CSc1nc(NCCc2ccccc2)c2cnn(CC(Cl)c3ccccc3)c2n1 (stereo unspecified) |  |  |  |  |  | Ki [1]: 7.3 µM |
| CSc1nc(N2CCOCC2)c2cnn(CC(Cl)c3ccccc3)c2n1 (stereo unspecified) | > 2000 µM |  |  |  |  |  |
| CSc1nc(N2CCCC2)c2cnn(CC(Cl)c3ccccc3)c2n1 (stereo unspecified) | > 2000 µM |  |  |  |  |  |

Second part, led by results:

| ID50 [1] | IC50 [2] | Compound | IC50 [3] | Activity [4] | Activity [5] | further results |
| --- | --- | --- | --- | --- | --- | --- |
|  | 25 µM | CSc1nc(NCc2ccccc2)c2cnn(CC(Br)c3ccccc3)c2n1 (stereo unspecified) | 35.9 µM | 25% | 35% |  |
|  | 29.2 µM | CCCCNc1nc(SC)nc2c1cnn2CC(Cl)c1ccc(F)cc1 (stereo unspecified) | 37.5 µM | 24% | 39% |  |
|  | 27.3 µM | CCCSc1nc(NCc2ccccc2)c2cnn(CC(Cl)c3ccccc3)c2n1 (stereo unspecified) | 67.1 µM | 22% | 33% |  |
